# Compounds with a hit are over-represented: about 1.7% of the library has one in this group of screens.
# Hck Nef HTS = human Hck-Nef kinase inhibition; 220,000 compounds, 0.68% hits; Recombinant Hck-YEEI plus Nef, Z-Lyte FRET kinase assay; inhibition, % at 20 µM; P08631; AID 463187;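 active = Hck-Nef kinase inhibition above about 50%, limit read from the data; inactive = inhibition below that limit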
# Target sequence (P08631 whole entry, looked up): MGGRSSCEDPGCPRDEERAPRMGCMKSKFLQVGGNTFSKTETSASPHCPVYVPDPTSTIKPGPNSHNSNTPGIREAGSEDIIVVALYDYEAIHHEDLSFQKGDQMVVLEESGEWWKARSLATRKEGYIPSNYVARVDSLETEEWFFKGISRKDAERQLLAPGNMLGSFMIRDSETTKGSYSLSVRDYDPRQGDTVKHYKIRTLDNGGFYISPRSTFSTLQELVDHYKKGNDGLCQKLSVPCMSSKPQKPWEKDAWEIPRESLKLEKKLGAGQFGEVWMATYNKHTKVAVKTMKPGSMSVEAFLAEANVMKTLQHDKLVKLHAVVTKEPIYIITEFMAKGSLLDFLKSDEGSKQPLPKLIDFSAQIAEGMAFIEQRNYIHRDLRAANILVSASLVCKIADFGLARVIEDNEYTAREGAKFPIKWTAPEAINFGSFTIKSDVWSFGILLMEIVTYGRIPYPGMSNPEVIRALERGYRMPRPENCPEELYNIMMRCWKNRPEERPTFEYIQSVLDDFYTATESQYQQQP
# RanGTP-Imp inh = disruptors of Ran-importin-beta complex formation – biochemical, FRET, CFP-Ran, YFP-importin-beta, homogeneous, primary screen; cell-free CFP-Ran/YFP-importin-beta FRET ratio; inhibition, % (test concentration not listed); 300,000 compounds, 1.1% hits; AID 2216;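 active = more than half of the replicate wells show a fall in the fluorescence ratio signal beyond about 16%, limit read from the data, passing the limit was not always enough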
# Runt-SMMHC FRET = Runt domain-CBFb-SMMHC interaction inhibition; Q01196+Q13951; Cerulean-Runt/Venus-CBFb-SMMHC FRET ratio 530/480, 1 h; inhibition, % at 20 µM; 220,000 compounds, 0.74% hits;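 active = mean inhibition across duplicate retests at 20 µM reaching about 50%, limit read from the data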;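 also: inhibitors lower the FRET ratio by blocking Runt binding to CBFb-SMMHC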
# Runt-CBFb FRET = inhibitors of human RUNX1 Runt domain binding to CBFb; Q01196+Q13951; Cerulean-Runt/Venus-CBFb FRET ratio 530/480, 1 h; inhibition, % at 20 µM; 220,000 compounds, 0.46% hits; AID 1496;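 active = inhibition over about 50% at 20 µM in the single-dose screen, limit read from the data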
#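 System: Cerulean-labeled Runt domain protein | Quantity: 100 nM of each labeled protein | Schedule: 1 h compound exposure, room temperature | Detection: Fluorescence energy transfer, 422 nm excitation, 530/480 nm emission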
# Numbers stand for hits; i = inactive; nt = no result given.
SMILES,Hck Nef HTS,RanGTP-Imp inh,Runt-SMMHC FRET,Runt-CBFb FRET
CC(C)N1CCc2c(sc(NC(=O)c3ccc(S(=O)(=O)N4CCOCC4)cc3)c2C#N)C1,i,43,i,i
Cc1onc(-c2ccccc2)c1C(=O)Nc1nc(-c2ccccc2)cs1,i,i,i,i
COc1cc(/C=C2\SC(N)=NC2=O)ccc1OCC(=O)Nc1ccc(C)cc1,92.6,i,i,i
COc1ccc(NC(=O)CN2C(=O)COc3ccc(S(=O)(=O)N4CCCCC4)cc32)c(OC)c1,nt,i,nt,nt
O=c1cc(CN2CCOCC2)c2cc(Cl)c(O)cc2o1,nt,73,nt,nt
Cc1nc2ccccn2c1C(=O)NC1CCCC1,i,i,i,i
Cc1ccn2c(CNCC3COCCO3)c(C(=O)N3CCCCCC3)nc2c1 (centres undefined),nt,i,nt,nt
N#C/C(=C/c1ccc(-c2cc(C(=O)O)cc(C(=O)O)c2)o1)c1nc2ccccc2s1,i,i,68.8,84.9
CCCN1CCc2c(sc(NC(=O)CCS(=O)(=O)c3ccccc3)c2C(N)=O)C1,nt,153,nt,nt
CCCCc1ccc(NC(=S)N2CCN(C(=O)c3ccco3)CC2)cc1,nt,i,nt,nt
O=C(Nc1ccc(Cl)cn1)c1cc2c(s1)-c1ccccc1OC2,i,58,i,i
COc1ccc(C(=O)Nc2ccc3[nH]ncc3c2)cc1OC,nt,i,nt,nt
CC(C)(C)C(=O)Nc1cc(NC(=O)C(C)(C)C)cc(C(=O)Nc2cc(C(=O)O)cc(C(=O)O)c2)c1,i,i,i,i
CC(=O)NC(=S)Nc1ccc(NC(=O)c2cccnc2Cl)cc1,i,i,i,i
N/C(=N\c1nc2c(c(=O)[nH]1)CCC2)Nc1ccccc1,i,i,i,i
CN(C)c1ccc(P(=O)(OC2CCCCC2)C(O)c2ccncc2)cc1 (centres undefined),i,i,i,i
N#CC(C#N)=Cc1c[nH]c(=O)c(C#N)c1Nc1ccccc1,nt,67.3,nt,nt
Cc1ccc2nc3c(cc(C(=O)NC4CCCC4)c(=N)n3C3CCCCC3)c(=O)n2c1,nt,182.3,nt,nt
N#Cc1c(N)sc(=S)c2c1CCN(Cc1ccccc1)C2,nt,nt,i,i
O=C(Nc1ccnn1C1CCN(Cc2cc(Cl)ccc2O)CC1)c1cccnc1,nt,i,nt,nt
Cc1ccc(NC(=O)CN2C(=O)S/C(=C/c3ccc(-c4cc(C(=O)O)ccc4C)o3)C2=O)cc1C,i,36,i,i
Cn1c(=O)c2cc(S(=O)(=O)NCCC(=O)NCc3ccccc3Cl)ccc2n(C)c1=O,i,i,i,137.5
O=C(CCC1N=C2c3ccccc3N=C(SCc3ccc(Cl)cc3)N2C1=O)NCc1ccco1 (centres undefined),i,27.3,i,i
COC1OC(COC(=O)c2ccccc2)C(OC(=O)c2ccccc2)C1OC(=O)c1ccccc1 (centres undefined),nt,i,nt,nt
COCCCn1c(=O)/c(=C\c2ccc(OC(F)F)c(OC)c2)s/c1=C(/C#N)C(N)=O,i,i,81,i
SMILES,Hck Nef HTS,RanGTP-Imp inh,Runt-SMMHC FRET,Runt-CBFb FRET
Brc1ccc(-c2ccc(/C=N/Nc3nc4ccccc4[nH]3)o2)cc1,i,63.6,i,i
CCN1CCN(c2nc3ccccn3c(=O)c2C=O)CC1,nt,110,nt,nt
CCOc1ccc2nc(N(CCN(CC)CC)C(=O)/C=C/c3cccs3)sc2c1,nt,i,nt,nt
CCN(CCNC(=O)C1CCN(S(=O)(=O)CC)CC1)c1ccccc1,i,i,i,i
Cc1cccc(Oc2coc3cc(O)ccc3c2=O)c1,nt,i,nt,nt
N#Cc1c(-c2ccc(F)cc2)c2c([nH]c1=O)-c1ccccc1OC2,126.0,101.1,80.2,59.8
Cc1cc(C)n2c(nc3ccccc32)c1C(=O)NCc1ccccc1,i,i,i,i
CN1CCN(CC(=O)Nc2ccccc2C(F)(F)F)CC1,nt,i,nt,nt
CC(Cc1ccccc1)C(=O)N(C)Cc1cccnc1 (centres undefined),i,i,i,i
CCc1ccc(N2CC(C(=O)OCC(=O)c3c(N)n(CC(C)C)c(=O)n(C)c3=O)CC2=O)cc1 (centres undefined),nt,i,nt,nt
CCNc1nc(SCCOc2ccc(Br)cc2)nc(N(C)C)n1,i,i,i,i
CCc1ccc2oc(=O)cc(CN3CCN(Cc4ccccc4)CC3)c2c1,nt,i,nt,nt
Cc1cccn2c(=O)c3cc(C(=O)NC4CCCC4)c(=N)n(CC4CCCO4)c3nc12 (centres undefined),nt,191.6,nt,nt
Cc1cc(NC(=O)CCl)n(-c2nc3ccccc3s2)n1,58.6,i,i,i
CC1CCC(=NNC(=O)Cc2ccccc2)CC1 (centres undefined),i,i,i,nt
COc1ccc(CCn2c(=N)c(S(=O)(=O)c3ccccc3)cc3c(=O)n4ccccc4nc32)cc1,nt,i,nt,nt
O=C(CN1C(=O)/C(=C2\SC(=S)N(C3CCS(=O)(=O)C3)C2=O)c2ccccc21)Nc1ccc(F)cc1 (centres undefined),i,i,i,i
C=CCn1c(=N)c(C(=O)OCC)cc2c(=O)n3cccc(C)c3nc21,172.4,nt,nt,nt
N#Cc1c(-c2cccnc2)c2c([nH]c1=O)-c1ccccc1OC2,130.1,112.8,81.6,i
Cc1ccc(S(=O)(=O)N(C)C)cc1[N+](=O)[O-],i,i,i,i
O=Cc1ccc(O)c2ncccc12,i,i,74,i
NC(=S)n1[nH]c(-c2ccc([N+](=O)[O-])cc2)c(N=Nc2ccccc2[N+](=O)[O-])c1=O,i,nt,i,i
N#CCCN(CCC#N)C(=O)C1c2ccccc2Oc2ccccc21,nt,i,nt,nt
OCCN(CCO)Cc1ccc(Br)cc1,i,i,i,i
CCOC(=O)c1cc2c(=O)n3cccc(C)c3nc2n(Cc2ccccc2Cl)c1=N,nt,nt,65.0,125.5
SMILES,Hck Nef HTS,RanGTP-Imp inh,Runt-SMMHC FRET,Runt-CBFb FRET
CCOCCCNc1nc2nc3ccc(C)cn3c(=O)c2cc1C(=O)NCC1CCCO1 (centres undefined),199,i,nt,nt
O=C(Nc1ccc2nc(-c3ccco3)c(-c3ccco3)nc2c1)N1CCCCCC1,i,80,i,i
CCN(CC)c1ccc2c(Cl)c(Br)c(=O)oc2c1,i,43,i,i
CCCc1cc(C(=O)Cc2ccc(F)cc2)c(O)cc1O,i,i,i,i
COc1ccc(OC)c(S(=O)(=O)NCCS(=O)(=O)N2CCN(c3ccccc3)CC2)c1,nt,i,nt,nt
COCCNc1cc(C)nc2c3c(C)cc(C)nc3nn12,57.1,49.8,73.4,i
CCN(CC)c1ccc2c(C)c(-c3ccc(N)cc3)c(=O)oc2c1,i,136,64,i
Cc1cccn2c(=O)c(/C=C(\C#N)C(=O)NCc3ccco3)c(N3CCC(C(N)=O)CC3)nc12,i,i,nt,71
Cc1oc(-c2ccccc2Cl)nc1CS(=O)CC(=O)NCc1ccccc1Cl (centres undefined),nt,i,nt,nt
O=C(Cc1c[nH]c2ccccc12)NCc1ccco1,i,i,i,i
O=C(NCc1ccc(F)cc1)C(c1cccnc1)N(C(=O)c1csnn1)c1ccccc1 (centres undefined),nt,i,nt,nt

# Compound activity (PubChem)
